Results from different studies.
pIC50: −log10 of the molar value.
Cell line: HCT-116
Observed: cell growth or viability

| Compound | test | conditions | quantity | result |
| --- | --- | --- | --- | --- |
| Cc1c(OCC(F)(F)F)ccnc1COc1ccc(NC(=O)Nc2ccc(F)cc2)cc1 | MTT | 72 h | pIC50 | 5.20 |
| CC1=C(O)C(=O)C=C2C1=CC=C1[C@@]2(C)CC[C@@]2(C)[C@@H]3C[C@](C)(C(=O)OCCCOc4ccccc4)CC[C@]3(C)CC[C@]12C | MTT | 48 h | pIC50 | 5.87 |
| Cc1c(C)c2c(O)cc(O)cc2oc1=O | MTT | 36 h | pIC50 | < 4.70 |
| Nc1ncnc2c1ncn2[C@@H]1O[C@H](CO)[C@@H](O)[C@H]1O | WST-1 | 48 h | pIC50 | 4.38 |
| CSc1nc(/N=C/c2cc([N+](=O)[O-])ccc2O)n(-c2ccc(C(=O)O)cc2)n1 | MTT |  | pIC50 | 4.22 |
| CCOC(=O)/C=C1\S/C(=N\C(=O)c2ccc3ccccc3c2)N(C2CCCCC2)C1=O |  | 48 h | pIC50 | 4.94 |
| O=c1cc(CCl)c2cc(O)ccc2o1 | MTT | 36 h | pIC50 | < 4.70 |
| COc1ccc(Nc2nc(-n3nc(C)cc3C)nc(-n3nc(C)cc3C)n2)cc1 | MTT | 72 h | pIC50 | 5.44 |
| CCn1c(-c2nnc(NC(=O)c3cc4c([nH]c5ccccc54)c(-c4cc(OC)c(OC)c(OC)c4)n3)s2)cc2ccccc21 | MTT | 72 h | pIC50 | 4.73 |
| O=c1c(O)c(-c2ccc(O)c(O)c2)oc2cc(O)cc(O)c12 | WST-1 | 48 h | pIC50 | 5.04 |
| O=C(Nc1nnc(-c2cc3ccccc3[nH]2)s1)c1cc2c([nH]c3ccccc32)c(-c2ccc(F)cc2)n1 | MTT | 72 h | pIC50 | 5.21 |
| COCCCOc1ccnc(COc2ccc(NC(=O)Nc3ccc(OC)cc3)cc2)c1C | MTT | 72 h | pIC50 | 4.90 |
| O=C(NC(=S)NCCCNC(=S)NC(=O)c1ccc2ccccc2c1)c1ccc2ccccc2c1 |  | 48 h | pIC50 | 5.91 |
| Cc1c(OCC(F)(F)F)ccnc1COc1ccc(NC(=O)Nc2ccc(Cl)cc2)cc1 | MTT | 72 h | pIC50 | 5.41 |
| CC[C@H](C)C(=O)O[C@H]1C[C@H](O)C=C2C=C[C@H](C)[C@H](CC[C@@H](O)C[C@@H](O)CC(=O)O)[C@H]21 | SRB | 72 h | IC50 | 1.57 µg/mL |
| O=C1Nc2c(C(F)(F)F)cccc2[C@@]1(c1ccc(O)cc1)c1ccc(OC(F)(F)F)cc1 | resazurin | 7 days | pIC50 | 7.03 |
| Cc1ccc([P+](CCCCCCCCCCONC(N)=O)(c2ccc(C)cc2)c2ccc(C)cc2)cc1 | imaging |  | pIC50 | 5.43 |
| CS(=O)(=O)c1nc(N)n(-c2ccc(C(=O)O)cc2)n1 | MTT |  | pIC50 | 4.31 |
| O=C(Nc1nnc(-c2cc3ccccc3[nH]2)s1)c1cc2c([nH]c3ccccc32)c(-c2ccccc2)n1 | MTT | 72 h | pIC50 | 5.29 |
| COc1cc(Nc2nccc(-c3cnn4nc(OC)ccc34)n2)cc(C(F)(F)F)c1 | ATP luminescence |  | pIC50 | 6.26 |
| COCCCOc1ccnc(COc2ccc(NC(=O)Nc3ccc(Cl)c(C(F)(F)F)c3)cc2)c1C | MTT | 72 h | pIC50 | 5.00 |
| O=C(NC(=S)NCc1ccc(CNC(=S)NC(=O)c2ccc3ccccc3c2)cc1)c1ccc2ccccc2c1 |  | 48 h | pIC50 | 5.87 |
| CC[C@]1(O)C[C@H]2CN(CCc3c([nH]c4ccccc34)[C@@](C(=O)OC)(c3cc4c(cc3OC)N(C=O)[C@H]3[C@@](O)(C(=O)OC)[C@H](OC(C)=O)[C@]5(CC)C=CCN6CC[C@]43[C@@H]65)C2)C1 | fluorescence | 72 h | pIC50 | 8.77 |
| CSc1nc(NC(=S)NCCc2ccccc2)n(-c2ccc(C(=O)O)cc2)n1 | MTT |  | pIC50 | 4.34 |

| Compound | test | conditions | quantity | result |
| --- | --- | --- | --- | --- |
| CC(=O)c1ccc(-c2cccc(NC(=O)CCc3cccc4c3B(O)OC4)c2)cc1 | ATP luminescence | 72 h | pIC50 | 6.55 |
| COc1cc(CNC(=O)CCCC/C=C/C(C)C)ccc1OCc1cn(-c2ccc(C(F)(F)F)cc2)nn1 | SRB |  | pIC50 | 5.05 |
| CCNC(=S)NC(=O)c1ccc2ccccc2c1 |  | 48 h | pIC50 | 5.38 |
| COc1cccc2c3c(c[n+](C)c12)sc1cccc(F)c13 | MTT | 72 h | pIC50 | 5.17 |
| CC1=C(O)C(=O)C=C2C1=CC=C1[C@@]2(C)CC[C@@]2(C)[C@@H]3C[C@](C)(C(=O)OCCCCCO)CC[C@]3(C)CC[C@]12C | MTT | 48 h | pIC50 | 6.32 |
| O=C(NC(=S)Nc1ccc([N+](=O)[O-])cc1)c1ccc2ccccc2c1 |  | 48 h | pIC50 | 5.22 |
| CSc1nc(/N=C/c2cccc(O)c2)n(-c2ccc(C(=O)O)cc2)n1 | MTT |  | pIC50 | 4.15 |
| COCCCOc1ccnc(COc2ccc(NC(=O)Nc3ccc(Cl)cc3)cc2)c1C | MTT | 72 h | pIC50 | 5.02 |
| O=C(O)C[C@H](O)C[C@H](O)/C=C/c1c(C2CC2)nc2ccccc2c1-c1ccc(F)cc1 | SRB | 72 h | IC50 | 7.46 µg/mL |
| COc1cc([C@@H]2c3cc4c(cc3[C@@H](O[C@@H]3O[C@@H]5CO[C@@H](C)O[C@H]5[C@H](O)[C@H]3O)[C@H]3COC(=O)[C@H]23)OCO4)cc(OC)c1O | MTS | 48 h | pIC50 | 4.63 |
| CC(=O)SCc1cc(=O)oc2ccc(O)cc12 | MTT | 36 h | pIC50 | < 4.70 |
| COC(=O)c1ccc(-n2nc(SC)nc2N)cc1 | MTT |  | pIC50 | 4.41 |
| COC(=O)/C=C1\S/C(=N\C(=O)c2ccc3ccccc3c2)N(C2CCCCC2)C1=O |  | 48 h | pIC50 | 4.91 |
| C=CC(=O)Nc1cccc(Nc2nc(Nc3ccc(OCCOC)cc3)ncc2F)c1 |  |  | pIC50 | 5.17 |
| CC1=C(O)C(=O)C=C2C1=CC=C1[C@@]2(C)CC[C@@]2(C)[C@@H]3C[C@](C)(C(=O)OCCCCCCCO)CC[C@]3(C)CC[C@]12C | MTT | 48 h | pIC50 | 6.03 |
| COCCCOc1ccnc(COc2ccc(NC(=O)Nc3cc(F)cc(F)c3)cc2)c1C | MTT | 72 h | pIC50 | 4.25 |
| c1ccc2cc(-c3nnc(NC4CCCCC4)[nH]3)ccc2c1 |  | 48 h | pIC50 | 5.60 |
| COc1ccc2oc(=O)cc(CSC(C)=O)c2c1 | MTT | 36 h | pIC50 | < 4.70 |
| COc1ccc(NC(=O)Nc2ccc(OCc3ncc(C)c(OC)c3C)cc2)cc1 | MTT | 72 h | pIC50 | < 4.00 |
| COc1cc(CNC(=O)CCCC/C=C/C(C)C)ccc1OCc1cn(-c2ccc(C#N)cc2)nn1 | SRB |  | pIC50 | 4.98 |
| CCCCCCCCCCONC(N)=O | imaging |  | pIC50 | < 3.22 |
| COc1ccnc(COc2ccc(NC(=O)Nc3cc(F)cc(F)c3)cc2)c1OC | MTT | 72 h | pIC50 | 4.59 |
| CSc1nc(N)n(-c2ccc(C(=O)O)cc2)n1 | MTT |  | pIC50 | 4.21 |
